Test results from ChEMBL document CHEMBL2434962, “Benzohydroxamic acids as potent and selective anti-HCV agents” (Bioorg Med Chem Lett, 2013).
Active and inactive are the calls of the source. The rule behind the calls is not given here.

Assays:
Hepatitis C virus = assay: Antiviral activity against HCV in human Huh-luc/neo7 cells after 72 hrs by luciferase reporter gene assay; type: functional, organism-based, Hepacivirus hominis
How it was run: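 Huh7 cells persistently carrying full-genome HCV replicon treated with compound (e.g., 0, 1, 5, 25, 125 µM) for 72 h; replicon translation/replication read as firefly luciferase activity; EC50 from dose-response.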

[1] = Cytotoxicity against human HuH7 cells expressing luc/neo after 72 hrs by MTT assay; type: cell-based, Huh-7
[2] = Selectivity index, ratio of CC50 for human Huh-luc/neo7 cells to EC50 for HCV
RD [3] = assay: Cytotoxicity against human RD cells assessed as morphological changes incubated at 125 uM for 72 hrs and at 250 uM for 7 hrs by Hoechst 33342 staining-based fluorescence microscopy; type: cell-based
How it was run: (§1)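 RD cells incubated 72 h at 125 µM, then 7 h more at 250 µM (time of PV reproduction cycle); monolayer density by light transmission imaging and nuclear morphology by fluorescence microscopy after Hoechst 33342 DNA staining, compared with untreated controls.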

Enterovirus C [4] = assay: Antiviral activity against poliovirus infected in human RD cells assessed as destruction of RD cell monolayer pretreated at 125 uM for 72 hrs followed by viral infection and compound treatment at 250 uM for 7 hrs by light microscopy; type: functional, cell-based
How it was run: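 RD cells were pretreated with compound for 72 h at 125, then infected with poliovirus at an MOI of ~20 or ~600 PFU/cell and incubated at 250 for 7 h. The integrity of the cell monolayer was examined by light microscopy right after infection or at 7 h.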

Enterovirus C [5] = assay: Antiviral activity against poliovirus infected in human RD cells assessed as nuclear alteration pretreated at 125 uM for 72 hrs followed by viral infection and compound treatment at 250 uM for 7 hrs by Hoechst 33342 staining-based fluorescence microscopy; type: functional, cell-based
How it was run: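 RD cells were pretreated with compound for 72 h at 125, then infected with poliovirus at an MOI of ~20 or ~600 PFU/cell and held at 250 for 7 h. Nuclear DNA was stained with Hoechst33342, and nuclear alterations were scored by fluorescence microscopy right after infection or at 7 h.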

RD [6] = assay: Cytotoxicity against human RD cells assessed as cell density incubated at 125 uM for 72 hrs and at 250 uM for 7 hrs by light transmission spectroscopy relative to vehicle-treated control; type: cell-based; how it was run: as §1

SMILES | EC50 (Hepatitis C virus) [µM] | CC50 at 72 h [1] [µM] | Ratio CC50/EC50 [2] | Activity (RD [3]) | Activity (Enterovirus C [4]) | Activity (Enterovirus C [5]) | Activity (RD [6])
CN(O)C(=O)c1ccccc1 | 65 | 400 | – | – | – | – | –
COc1ccccc1C(N)=O | > 300 | > 800 | – | – | – | – | –
O=C(NO)c1cccc(Br)c1 | 12 | 310 | 26 | – | – | – | –
O=C(NO)c1cc([N+](=O)[O-])ccc1O | 160 | > 1000 | >6 | – | – | – | –
COc1ccc(C)cc1C(=O)NO | 10 | 800 | 80 | – | – | – | –
Cc1ccc(C(=O)NO)cc1 | 8 | 110 | 14 | – | – | – | –
O=C(NO)c1cccc([N+](=O)[O-])c1 | 5 | 160 | 32 | – | – | – | –
COc1cc(C)ccc1C(=O)NO | 15 | 900 | 60 | – | – | – | –
CONC(=O)c1ccccc1 | > 300 | > 800 | – | – | – | – | –
CN(O)C(=O)c1ccccc1O | > 300 | > 800 | – | Non-toxic | inactive | inactive | Non-toxic
O=C(NO)c1ccccc1F | 15 | 300 | 20 | – | – | – | –
O=C(NO)c1ccc([N+](=O)[O-])cc1 | 3 | 70 | 23 | – | – | – | –
O=C(NO)c1cccc(Cl)c1 | 10 | 120 | 12 | – | – | – | –
Cc1ccccc1C(=O)NO | 85 | 650 | 8 | – | – | – | –
N/C(=N\O)c1ccccc1O | 140 | 500 | – | – | – | – | –
COc1ccccc1C(=O)N(C)O | > 300 | > 800 | – | – | – | – | –
O=C(NO)c1ccc(Cl)cc1 | 3 | 55 | 18 | – | – | – | –
COc1ccc([N+](=O)[O-])cc1C(=O)NO | 3 | 350 | 120 | – | – | – | –
O=C(NO)c1ccccc1Cl | 2 | 330 | 165 | – | – | – | –

SMILES | EC50 (Hepatitis C virus) [µM] | CC50 at 72 h [1] [µM] | Ratio CC50/EC50 [2] | Activity (RD [3]) | Activity (Enterovirus C [4]) | Activity (Enterovirus C [5]) | Activity (RD [6])
O=C(NO)c1ccccc1[N+](=O)[O-] | 1 | 55 | 55 | – | – | – | –
COc1cccc(OC)c1C(=O)NO | 50 | > 800 | >16 | – | – | – | –
COc1ccc(C(=O)NO)cc1 | 12 | 180 | 15 | – | – | – | –
CCCCOc1ccccc1C(=O)NO | 10 | 380 | 38 | – | – | – | –
O=C(NO)c1ccc(Br)cc1 | 2 | 25 | 13 | – | – | – | –
COc1cccc(C(=O)NO)c1 | 70 | 570 | 8 | – | – | – | –
NC(=NO)c1ccccc1 [BENZAMIDOXIME] | 270 | > 800 | – | – | – | – | –
O=C(NO)c1ccccc1Br | 3 | 270 | 90 | – | – | – | –
COCc1ccccc1C(=O)NO | 170 | > 1000 | >6 | – | – | – | –
Cc1ccc(C(=O)NO)c(Cl)c1 | 1.5 | 140 | 93 | – | – | – | –
Cc1cc(Br)ccc1C(=O)NO | 0.5 | 120 | 240 | – | – | – | –
NC(=O)c1ccccc1O [SALICYLAMIDE] | > 300 | > 800 | – | – | – | – | –
CONC(=O)c1ccccc1O | > 300 | > 800 | – | – | – | – | –
COc1ccccc1/C(N)=N/O | > 300 | > 800 | – | – | – | – | –
O=C(NO)c1ccc(Cl)cc1Cl | 0.8 | 140 | 175 | – | – | – | –
O=C(NO)c1ccccc1OCCOc1ccccc1C(=O)NO | 35 | > 800 | >23 | – | – | – | –
CONC(=O)c1ccccc1OC | > 300 | > 800 | – | – | – | – | –
Cc1cccc(C(=O)NO)c1 | 20 | 340 | 17 | – | – | – | –
